Here are results for 7 compounds from ChEMBL document CHEMBL1140692, “Toward the development of chemoprevention agents. Part II: Chemo-enzymatic synthesis and anti-inflammatory activities of a new class of 5-amino-2-substitutedphenyl-1,3-dioxacycloalkanes” (Bioorg Med Chem, 2007).

The subject of data set [1] is Mus musculus. Nature of the data set: Antiinflammatory activity in Kunming mouse assessed as inhibition of xylene-induced ear edema at 5 mg/kg, po after […]rs. In kind it is functional. Put shortly:
(§1)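 Male Kunming mice receive the agent orally as a suspension in 0.5% CMC; the vehicle group gets CMC alone. After 30 min, 0.03 ml xylene is applied to both surfaces of the right ear, and the left ear serves as control. At 2 h, mice are killed and 7-mm ear punches are weighed. Edema is taken as right minus left punch weight, and inhibition is calculated versus vehicle. n = 11; ANOVA.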

In data set [2] the test system is Mus musculus. As to the kind of experiment: Antiinflammatory activity in Kunming mouse assessed as inhibition of xylene-induced ear edema at 10 mg/kg, po after […]rs. It counts as functional. Put shortly: as §1
Data set [3] relates to Mus musculus. Nature of the data set: Antiinflammatory activity in Kunming mouse assessed as inhibition of xylene-induced ear edema at 20 mg/kg, po after […]rs. In kind it is functional. The procedure, abridged: as §1
For data set [4], the system named is Mus musculus. As to the kind of experiment: Gastrointestinal toxicity in mouse assessed as tail bleeding time at 200 mg/kg, po after 30 mins. It counts as organism-based. Set-up: dose 200 mg/kg, route oral. Particulars: in vivo, 0.5 h. Put shortly: (§2)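 Male mice (18–22 g) are dosed orally and compared with an NS group. At 30, 45, 60 and 90 min after dosing, each mouse is restrained in a tube holder and a 2-mm cut is made on the tail. Blood is wiped away every 30 s until flow stops, and the time to cessation is recorded.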

The subject of data set [5] is Mus musculus. As to the kind of experiment: Gastrointestinal toxicity in mouse assessed as tail bleeding time at 200 mg/kg, po after 45 mins. In kind it is organism-based. Particulars: in vivo, 0.75 h. On the set-up: dose 200 mg/kg, route oral. Put shortly: as §2
Data set [6] concerns Mus musculus. Nature of the data set: Gastrointestinal toxicity in mouse assessed as tail bleeding time at 200 mg/kg, po after 60 mins. In kind it is organism-based. On the set-up: dose 200 mg/kg, route oral. Particulars: in vivo, 1 h. The procedure, abridged:
as §2

Data set [7] deals with Mus musculus. As to the kind of experiment: Gastrointestinal toxicity in mouse assessed as tail bleeding time at 200 mg/kg, po after 90 mins. It counts as organism-based. On the set-up: dose 200 mg/kg, route oral. Particulars: in vivo, 1.5 h. The procedure, abridged:
as §2

A short description of data set [8]: Permeability from apical to basolateral side of human Caco-2 cell membrane. In kind it is ADME, cell-based.
Data set [9] is described as follows: Permeability from basolateral to apical side of human Caco-2 cell membrane. It counts as ADME, cell-based. For orientation: Passage across Caco-2 layers is used to estimate intestinal permeability.
The next data set relates to Caco-2. Nature of the data set: Ratio of permeability from apical to basolateral side over basolateral to apical side of human Caco-2 cell membrane. It counts as ADME, cell-based.
Data set [10] is described as follows: Inhibition of bovine brain PKC. Set-up: species or system Bos taurus.
Data set [11] concerns Mus musculus. Nature of the data set: Antiinflammatory activity in Kunming mouse assessed as inhibition of xylene-induced ear edema at 30 mg/kg, po after […]rs. In kind it is functional. Put shortly:
as §1

One may read the inhibition in vivo as the share of the control response that was lost under treatment. As a reminder, the Papp A→B is how fast a substance crosses the layer from the apical side. Low values mean slow passage, high ones fast passage. For orientation: Papp B→A means how fast a substance crosses the layer from the basolateral side. A word on the IC50: it is the concentration that gives 50% inhibition. In the case of `C[C@@H]1O[C@@H](c2ccc([N+](=O)[O-])cc2)OC[C@H]1N`, the inhibition in vivo at 5 mg/kg in the data set on Mus musculus [1] is 42.3%. Besides, in the data set on Mus musculus [2], the inhibition in vivo at 10 mg/kg came to 58%. In the data set with Mus musculus [3], the inhibition in vivo at 20 mg/kg is 78.5%. The Time worked out at 118.4 s in the data set on Mus musculus [4], 119.2 s in the data set with Mus musculus [5], 117.2 s with Mus musculus [6] and 118.9 s in the data set on Mus musculus [7]. The compound also gave an apical-to-basolateral permeability (Papp A→B) in data set [8] of 13 ×10⁻⁶ cm/s. The same compound showed a Papp B→A in data set [9] of 6.96 ×10⁻⁶ cm/s. Besides, in the data set with Caco-2, the Ratio amounted to 1.87. Moreover, the IC50 in data set [10] came out at 890 µM.

In the case of `C[C@@H]1O[C@@H](C=Cc2ccccc2)OC[C@H]1N`, in the data set with Mus musculus [3], the inhibition in vivo at 20 mg/kg stood at 52.9%. Moreover, the Time in the data set with Mus musculus [4] is recorded as 117.2 s; in the data set on Mus musculus [5] it was 118.6 s; in the data set on Mus musculus [6], 118.4 s; with Mus musculus [7] it was 119.2 s. Further, in data set [8], the Papp A→B was found to be 10.2 ×10⁻⁶ cm/s. Besides, the Papp B→A in data set [9] was determined as 7.17 ×10⁻⁶ cm/s. For the same compound, the Ratio in the data set with Caco-2 stood at 1.43. In data set [10], this compound yielded an IC50 of 1620 µM.

In the case of `CC(=O)Oc1ccccc1C(=O)O` [ASPIRIN], in the data set on Mus musculus [11], the inhibition in vivo at 30 mg/kg came to 40.7%. In the data set on Mus musculus [3], the inhibition in vivo at 20 mg/kg turned out to be 40.7%.

Turning to `C[C@@H]1O[C@H](c2ccc([N+](=O)[O-])cc2)OC[C@H]1N`, the inhibition in vivo at 5 mg/kg in the data set on Mus musculus [1] came to 40.1%. For the same compound, the inhibition in vivo at 10 mg/kg in the data set on Mus musculus [2] turned out to be 56.7%. Besides, in the data set with Mus musculus [3], the inhibition in vivo at 20 mg/kg stood at 77.9%. The Time in the data set with Mus musculus [4] was 117.8 s; in the data set with Mus musculus [5], 118.1 s; in the data set on Mus musculus [6], 118.8 s; in the data set on Mus musculus [7], 119 s. Further, the Papp A→B in data set [8] is 12.9 ×10⁻⁶ cm/s. The Papp B→A in data set [9] turned out to be 6.9 ×10⁻⁶ cm/s. For the same compound, the Ratio in the data set on Caco-2 worked out at 1.86. Half-maximal inhibition in data set [10] (IC50) required 930 µM.

With `C[C@@H]1O[C@H](C=Cc2ccccc2)OC[C@H]1N`, the inhibition in vivo at 20 mg/kg in the data set with Mus musculus [3] was 51.6%. Further, the Time is reported as 120.7 s in the data set with Mus musculus [4], 120.2 s in the data set with Mus musculus [5], 117.6 s in the data set on Mus musculus [6] and 117.7 s with Mus musculus [7]. Besides, in data set [8], the Papp A→B was 10.3 ×10⁻⁶ cm/s. This compound also had a Papp B→A in data set [9] of 7.06 ×10⁻⁶ cm/s. Also, in the data set with Caco-2, the Ratio is listed as 1.46. Besides, half-maximal inhibition in [10] (IC50) required 1700 µM.

Turning to `C[C@@H]1O[C@H](c2ccc(Cl)cc2)OC[C@H]1N`, the inhibition in vivo at 5 mg/kg in the data set on Mus musculus [1] was determined as 29.8%. In addition, the inhibition in vivo at 10 mg/kg in the data set on Mus musculus [2] is 46.2%. In the data set with Mus musculus [3], the inhibition in vivo at 20 mg/kg turned out to be 67.9%. In addition, the Time in the data set on Mus musculus [4] is 119.6 s; in the data set on Mus musculus [5], 118.6 s; with Mus musculus [6], 118.7 s; in the data set with Mus musculus [7], 118.6 s. Further, the Papp A→B in data set [8] is 11.7 ×10⁻⁶ cm/s. In data set [9], this compound gave a Papp B→A of 6.88 ×10⁻⁶ cm/s. Moreover, the Ratio with Caco-2 came out at 1.7. The same compound yielded an IC50 in [10] of 1140 µM.

As to `C[C@@H]1O[C@@H](c2ccc(Cl)cc2)OC[C@H]1N`, the inhibition in vivo at 5 mg/kg in the data set with Mus musculus [1] stood at 39.4%. Besides, in the data set with Mus musculus [2], the inhibition in vivo at 10 mg/kg amounted to 54.5%. Further, the inhibition in vivo at 20 mg/kg with Mus musculus [3] stood at 66.7%. The Time worked out at 118.3 s in the data set with Mus musculus [4], 118.9 s with Mus musculus [5], 118.5 s in the data set on Mus musculus [6] and 118.7 s in the data set with Mus musculus [7]. Further, in data set [8], the Papp A→B came to 11.9 ×10⁻⁶ cm/s. In addition, the Papp B→A in data set [9] was 7.01 ×10⁻⁶ cm/s. Also, in the data set on Caco-2, the Ratio is recorded as 1.7. Inhibition in data set [10] was half-maximal at 1100 µM (IC50).
